Assays:
[1] = Drug uptake in Wistar rat liver at 0.67 umol, iv after 0.25 mins by mass spectrometry analysis; assay type: ADME, organism-based; settings: read-out: Drug uptake
Summary of the method: (§1)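 Fasted, anaesthetized rats received the anthocyanin in saline as a 0.67 μmol iliac-vein bolus (76 μM in plasma). They were sacrificed at 15 s, 1, 5 or 15 min, and plasma, kidneys, liver, urine and bile were collected. Anthocyanins were methanol-extracted, SPE-cleaned and quantified by MS (tandem MS for trace metabolites), then corrected for recovery measured on spiked blood, homogenates and urine. Amounts assume 8.8 mL plasma, 2.4 g kidney and 7.0 g liver, with urine and bile volumes measured.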

Kidney [2] = experiment: Drug uptake in Wistar rat kidney assessed by assuming kidney mass was 2.4 gram at 0.67 umol, iv after 0.25 mins by mass spectrometry analysis; assay type: ADME, organism-based; settings: in vivo, 15 s
Summary of the method: (§2)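 Cyanidin 3-glucoside in saline was given as one iliac-vein injection (0.67 μmol) to fasting, anaesthetized rats, which were killed at 15 s, 1, 5 or 15 min. Kidneys were homogenized, extracted in methanol, cleaned up by SPE and analysed by LC-MS/MS.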

[3] = Metabolic stability in Wistar rat assessed as parent compound level in bile at 0.67 umol, iv after 15 mins by mass spectrometry analysis; assay type: ADME, organism-based; settings: in vivo, 0.25 h; summary of the method: as §1
[4] = Metabolic stability in Wistar rat assessed as parent compound level in urine at 0.67 umol, iv after 15 mins by mass spectrometry analysis; assay type: ADME, organism-based; settings: in vivo, 0.25 h; summary of the method: as §1
Liver [5] = experiment: Metabolic stability in Wistar rat assessed as parent compound level in liver at 0.67 umol, iv after 1 min by mass spectrometry analysis; assay type: ADME, organism-based; settings: in vivo; summary of the method: as §1
Liver [6] = experiment: Drug uptake in Wistar rat liver assessed by assuming liver mass was 7 grams at 0.67 umol, iv after 15 mins by mass spectrometry analysis; assay type: ADME, organism-based; settings: in vivo, 0.25 h; summary of the method: as §1
[7] = Drug uptake in Wistar rat plasma at 0.67 umol, iv after 0.25 mins by mass spectrometry analysis; assay type: ADME, organism-based; summary of the method: as §1
Nucleic Acid [8] = experiment: Ratio of drug uptake in kidney to liver in Wistar rat assessed as level at 0.67 umol, iv by mass spectrometry analysis; settings: in vivo
[9] = Drug uptake in Wistar rat bile at 0.67 umol, iv after 15 mins by mass spectrometry analysis; assay type: ADME, organism-based; settings: read-out: Drug uptake
Summary of the method: (§3)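 Cyanidin 3-glucoside in saline was injected into the iliac vein of fasting, anaesthetized rats (0.67 μmol; 76 μM in plasma). Urine and bile were collected to 15 min, and their volumes were measured. Anthocyanin levels were measured by LC-MS and corrected for recovery from spiked standards. Amounts are given per collected volume (n = 9 urine, n = 4 bile).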

[10] = Drug uptake in Wistar rat urine at 0.67 umol, iv after 15 mins by mass spectrometry analysis; assay type: ADME, organism-based; settings: read-out: Drug uptake; summary of the method: as §1
Plasma [11] = experiment: Metabolic stability in Wistar rat assessed as parent compound level in plasma at 0.67 umol, iv after 1 min by mass spectrometry analysis; assay type: ADME, organism-based; settings: in vivo; summary of the method: as §1
Liver [12] = experiment: Metabolic stability in Wistar rat assessed as parent compound level in liver at 0.67 umol, iv after 5 mins by mass spectrometry analysis; assay type: ADME, organism-based; settings: in vivo; summary of the method: as §1
[13] = Drug uptake in Wistar rat bile assessed by assuming plasma volume was 8.8 mL at 0.67 umol, iv after 15 mins by mass spectrometry analysis; assay type: ADME, organism-based; settings: in vivo, 0.25 h
[14] = Drug uptake in Wistar rat urine assessed by assuming plasma volume was 8.8 mL at 0.67 umol, iv after 15 mins by mass spectrometry analysis; assay type: ADME, organism-based; settings: in vivo, 0.25 h; summary of the method: as §1
[15] = Drug uptake in Wistar rat liver at 0.67 umol, iv after 15 mins by mass spectrometry analysis; assay type: ADME, organism-based; settings: read-out: Drug uptake; summary of the method: as §1
[16] = Drug uptake in Wistar rat kidney at 0.67 umol, iv after 5 mins by mass spectrometry analysis; assay type: ADME, organism-based; settings: read-out: Drug uptake; summary of the method: as §2
[17] = Drug excretion in Wistar rat urine at 0.67 umol, iv after 15 mins by mass spectrometry analysis; assay type: ADME, organism-based; settings: read-out: Activity; summary of the method: as §3
Nucleic Acid [18] = experiment: Ratio of drug uptake in kidney to liver in Wistar rat assessed as cyanidin 3-glucoside level at 0.67 umol, iv after 15 mins by mass spectrometry analysis; settings: in vivo, 0.25 h
Kidney [19] = experiment: Metabolic stability in Wistar rat assessed as parent compound level in kidney at 0.67 umol, iv after 5 mins by mass spectrometry analysis; assay type: ADME, organism-based; settings: in vivo; summary of the method: as §1
Liver [20] = experiment: Drug uptake in Wistar rat liver assessed by assuming liver mass was 7 grams at 0.67 umol, iv after 5 mins by mass spectrometry analysis; assay type: ADME, organism-based; settings: in vivo; summary of the method: as §1
Plasma [21] = experiment: Metabolic stability in Wistar rat assessed as parent compound level in plasma at 0.67 umol, iv after 5 mins by mass spectrometry analysis; assay type: ADME, organism-based; settings: in vivo; summary of the method: as §1
Plasma [22] = experiment: Metabolic stability in Wistar rat assessed as parent compound level in plasma at 0.67 umol, iv after 0.25 mins by mass spectrometry analysis; assay type: ADME, organism-based; settings: in vivo, 15 s; summary of the method: as §1
Nucleic Acid [23] = experiment: Ratio of drug uptake in bile to liver in Wistar rat at 0.67 umol, iv after 15 mins by mass spectrometry analysis; assay type: ADME, organism-based; settings: in vivo, 0.25 h
[24] = Drug uptake in Wistar rat plasma at 0.67 umol, iv after 15 mins by mass spectrometry analysis; assay type: ADME, organism-based; summary of the method: as §1
Liver [25] = experiment: Metabolic stability in Wistar rat assessed as parent compound level in liver at 0.67 umol, iv after 0.25 mins by mass spectrometry analysis; assay type: ADME, organism-based; settings: in vivo, 15 s; summary of the method: as §1
Plasma [26] = experiment: Metabolic stability in Wistar rat assessed as parent compound level in plasma at 0.67 umol, iv after 15 mins by mass spectrometry analysis; assay type: ADME, organism-based; settings: in vivo, 0.25 h; summary of the method: as §1
Liver [27] = experiment: Drug uptake in Wistar rat liver assessed by assuming liver mass was 7 grams at 0.67 umol, iv after 1 min by mass spectrometry analysis; assay type: ADME, organism-based; settings: in vivo; summary of the method: as §1
[28] = Drug uptake in Wistar rat liver at 0.67 umol, iv after 1 min by mass spectrometry analysis; assay type: ADME, organism-based; settings: read-out: Drug uptake; summary of the method: as §1
Nucleic Acid [29] = experiment: Ratio of drug uptake in urine to kidney in Wistar rat at 0.67 umol, iv after 15 mins by mass spectrometry analysis; assay type: ADME, organism-based; settings: in vivo, 0.25 h
Summary of the method: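 Fasting anaesthetized rats got 0.67 μmol anthocyanin in saline into the iliac vein (about 76 μM in plasma) and were killed at 15 min. Urine (volume measured) and kidneys (2.4 g assumed) were extracted in methanol and cleaned by SPE. Analytes were quantified by LC-tandem MS, corrected for recovery from spiked matrices, n = 9 rats.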

[30] = Drug uptake in Wistar rat kidney at 0.67 umol, iv after 15 mins by mass spectrometry analysis; assay type: ADME, organism-based; settings: read-out: Drug uptake; summary of the method: as §2
Kidney [31] = experiment: Drug uptake in Wistar rat kidney assessed by assuming kidney mass was 2.4 gram at 0.67 umol, iv after 5 mins by mass spectrometry analysis; assay type: ADME, organism-based; settings: in vivo; summary of the method: as §2
[32] = Drug uptake in Wistar rat kidney at 0.67 umol, iv after 0.25 mins by mass spectrometry analysis; assay type: ADME, organism-based; settings: read-out: Drug uptake; summary of the method: as §2
[33] = Drug uptake in Wistar rat kidney at 0.67 umol, iv after 1 min by mass spectrometry analysis; assay type: ADME, organism-based; settings: read-out: Drug uptake; summary of the method: as §2
Liver [34] = experiment: Drug uptake in Wistar rat liver assessed by assuming liver mass was 7 grams at 0.67 umol, iv after 0.25 mins by mass spectrometry analysis; assay type: ADME, organism-based; settings: in vivo, 15 s
Summary of the method: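 Fasting, anaesthetized rats received cyanidin 3-glucoside in saline into the iliac vein (0.67 μmol) and were killed at 15 s, 1, 5 or 15 min. Liver homogenates were methanol-extracted, cleaned up by SPE and quantified by LC-MS/MS.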

[35] = Drug uptake in Wistar rat plasma at 0.67 umol, iv after 5 mins by mass spectrometry analysis; assay type: ADME, organism-based; summary of the method: as §1
Kidney [36] = experiment: Metabolic stability in Wistar rat assessed as parent compound level in kidney at 0.67 umol, iv after 15 mins by mass spectrometry analysis; assay type: ADME, organism-based; settings: in vivo, 0.25 h; summary of the method: as §1
Kidney [37] = experiment: Drug uptake in Wistar rat kidney assessed by assuming kidney mass was 2.4 gram at 0.67 umol, iv after 1 min by mass spectrometry analysis; assay type: ADME, organism-based; settings: in vivo; summary of the method: as §2
[38] = Drug uptake in Wistar rat plasma at 0.67 umol, iv after 1 min by mass spectrometry analysis; assay type: ADME, organism-based; summary of the method: as §1
Kidney [39] = experiment: Metabolic stability in Wistar rat assessed as parent compound level in kidney at 0.67 umol, iv after 0.25 mins by mass spectrometry analysis; assay type: ADME, organism-based; settings: in vivo, 15 s; summary of the method: as §1
[40] = Drug excretion in Wistar rat bile at 0.67 umol, iv after 15 mins by mass spectrometry analysis; assay type: ADME, organism-based; settings: read-out: Activity; summary of the method: as §3
Liver [41] = experiment: Metabolic stability in Wistar rat assessed as parent compound level in liver at 0.67 umol, iv after 15 mins by mass spectrometry analysis; assay type: ADME, organism-based; settings: in vivo, 0.25 h; summary of the method: as §1
Kidney [42] = experiment: Drug uptake in Wistar rat kidney assessed by assuming kidney mass was 2.4 gram at 0.67 umol, iv after 15 mins by mass spectrometry analysis; assay type: ADME, organism-based; settings: in vivo, 0.25 h; summary of the method: as §2
[43] = Drug uptake in Wistar rat liver at 0.67 umol, iv after 5 mins by mass spectrometry analysis; assay type: ADME, organism-based; settings: read-out: Drug uptake; summary of the method: as §1
[44] = Elimination rate constant in Wistar rat plasma at 0.67 umol, iv; assay type: ADME, cell-free
Summary of the method: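 Rats received a 0.67 μmol iliac-vein bolus in saline under anaesthesia. Plasma amounts (nmol) at 15 s, 1, 5 and 15 min were obtained by recovery-corrected MS and fitted to y = y0 + a·e^(−kt). k is the first-order elimination constant, y0 the steady-state amount, and a the extrapolated t0 amount minus y0.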

Kidney [45] = experiment: Metabolic stability in Wistar rat assessed as parent compound level in kidney at 0.67 umol, iv after 1 min by mass spectrometry analysis; assay type: ADME, organism-based; settings: in vivo; summary of the method: as §1

SMILES: OC[C@H]1O[C@@H](Oc2cc3c(O)cc(O)cc3[o+]c2-c2ccc(O)c(O)c2)[C@H](O)[C@@H](O)[C@@H]1O [KUROMANIN]
- concentration at 15 s [1]: 0.4 µM
- Drug uptake (Kidney [2]): 27.1 nmol
- Stability [3]: 58.9 nmol
- Stability [4]: 141 nmol
- Stability (Liver [5]): 84.4 nmol
- Drug uptake (Liver [6]): 0.4 nmol
- concentration at 15 s [7]: 18.2 µM
- Ratio (Nucleic Acid [8]): 12
- concentration at 0.25 h [9]: 2.3 µM
- concentration at 0.25 h [10]: 317 µM
- Stability (Plasma [11]): 55.8 nmol
- Stability (Liver [12]): 34.6 nmol
- Drug uptake [13]: 0.4 nmol
- Drug uptake [14]: 41.3 nmol
- concentration at 0.25 h [15]: 0.1 µM
- concentration at 5 min [16]: 4.5 µM
- dose excreted at 0.25 h [17]: 6.2%
- Ratio (Nucleic Acid [18]): 37
- Stability (Kidney [19]): 52 nmol
- Drug uptake (Liver [20]): 0.1 nmol
- Stability (Plasma [21]): 17.2 nmol
- Stability (Plasma [22]): 171.2 nmol
- Ratio (Nucleic Acid [23]): 34.2
- concentration at 0.25 h [24]: 1.6 µM
- Stability (Liver [25]): 43.6 nmol
- Stability (Plasma [26]): 19.7 nmol
- Drug uptake (Liver [27]): 2.5 nmol
- concentration at 1 min [28]: 0.4 µM
- Ratio (Nucleic Acid [29]): 71.9
- concentration at 0.25 h [30]: 4.4 µM
- Drug uptake (Kidney [31]): 10.7 nmol
- concentration at 15 s [32]: 11.3 µM
- concentration at 1 min [33]: 12.4 µM
- Drug uptake (Liver [34]): 2.5 nmol
- concentration at 5 min [35]: 1.6 µM
- Stability (Kidney [36]): 62.7 nmol
- Drug uptake (Kidney [37]): 29.8 nmol
- concentration at 1 min [38]: 5.7 µM
- Stability (Kidney [39]): 73.1 nmol
- dose excreted at 0.25 h [40]: < 0.1%
- Stability (Liver [41]): 32.3 nmol
- Drug uptake (Kidney [42]): 10.6 nmol
- concentration at 5 min [43]: 0.02 µM
- k el [44]: 0.0317 s⁻¹
- Stability (Kidney [45]): 130.8 nmol

— ChEMBL document CHEMBL1782040, “Exceptionally fast uptake and metabolism of cyanidin 3-glucoside by rat kidneys and liver” (J Nat Prod, 2011)
